Data: article PMC3993885 (Journal of Natural Products, 2014)

Key:
[1] = tested on: TNF-α-induced NF-κB activity; assay type: cell-based, human; details: at 50 μM; TNF-α 2 ng/mL, 6 h
[2] = tested on: HEK293 cell line; assay: Cytotoxicity / survival in HEK293 cells, same conditions as the NF-κB assay; assay type: cell-based, human
[3] = Chemical stability of 2 monitored by 1H and 13C NMR; assay type: physicochemical; details: in DMSO-d6 at room temperature (20 °C), after a month
How it was run: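 1D 1H and 13C spectra were recorded at 400 MHz or 500 MHz. Conversion was judged from a second set of NMR signals assigned to the C-8′ dehydration product.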

[4] = tested on: dicotyledons; details: cited from earlier work
[5] = tested on: Xanthomonas oryzae; details: cited from earlier work

Compound | NF-κB % inhibition [1] [%] | NF-κB % survival ([2]; % survival at a concentration of 50 μM) [%] | IC50 ([2]; read-out: HEK293 cell line cytotoxicity IC50, same conditions as the NF-κB assay) [µM] | conversion of 2 to 2a (dehydration at C-8′) [3] [%] | herbicidal activity [4] | toxicity toward dicotyledons [4] | growth inhibition of Xanthomonas oryzae [5]
9′-deoxy-8′,8′-dihydroxyherbicidin B [Compound 2] | 96.2 ± 4.9 | 45.1 ± 5.7 | 13.7 ± 3.3 | ~70 | – | – | –
C/C=C(\CO)C(=O)O[C@H]1[C@H](O)[C@@H](C(=O)OC)O[C@@H]2C[C@H]3O[C@@H](n4cnc5c(N)ncnc54)[C@H](OC)[C@H]3O[C@]21O [Compound 4, Herbicidin A] | – | – | – | – | herbicidal | selectively toxic | significantly inhibited the growth
COC(=O)[C@H]1O[C@@H]2C[C@H]3O[C@@H](n4cnc5c(N)ncnc54)[C@H](OC)[C@H]3O[C@@]2(O)[C@@H](O)[C@@H]1O [Compound 5, Herbicidin B] | – | – | – | – | herbicidal | selectively toxic | significantly inhibited the growth
aureonucleomycin [Compound 9] | – | – | – | – | herbicidal | selectively toxic | significantly inhibited the growth
